Results from different studies.
Lines come from different studies, so protocols differ.
MC4R: Melanocortin receptor 4 (MC4R, Homo sapiens, UniProt P32245)
BCHE: Cholinesterase (BCHE, Homo sapiens, UniProt P06276)
Oprk1: Kappa-type opioid receptor (Oprk1, Mus musculus, UniProt P33534)

Compound	target	assay	test system	conditions	quantity	value
CN1CCC[C@H]1c1cccnc1	Muscarinic acetylcholine receptor M5 (CHRM5, Homo sapiens, UniProt P08912)	ligand displacement	–	50 µM	inhibition	-4.76%
CCCC[C@H](NC(C)=O)C(=O)N[C@@H](C)C(=O)N[C@@H](Cc1c[nH]cn1)C(=O)N[C@@H](Cc1ccccc1)C(=O)N[C@@H](CCCNC(=N)N)C(=O)N[C@H](Cc1c[nH]c2ccccc12)C(=O)N[C@@H](CC(=O)O)C(=O)N[C@@H](CCCNC(=N)N)C(=O)N[C@@H](Cc1ccccc1)C(=O)N[C@@H](C(=O)N1CCC[C@@H]1C(N)=O)C(C)C	MC4R	cAMP, agonist	CHO-K1	–	Emax	100%
COc1cc(/C=C/C(=O)O)ccc1OCc1cn(CC(=O)Nc2cccc(Cl)c2)nn1	BCHE	enzyme activity, inhibitor, Ellman	–	40 µM	inhibition	15.3%
CC(C)[C@@H](CN1CCc2ccccc2C1)NC(=O)c1cccc(-c2cccc(O)c2)c1	Oprk1	ligand displacement, radioligand	–	10 µM	inhibition	94.2%
COc1cc(/C=C/C(=O)O)ccc1OCc1cn(CC(=O)Nc2ccccc2C)nn1	BCHE	enzyme activity, inhibitor, Ellman	–	40 µM	inhibition	44.6%
CC(C)[C@@H](CN1CCc2ccccc2C1)NC(=O)Cc1c[nH]c2ccccc12	Oprk1	ligand displacement, radioligand	–	10 µM	inhibition	89.1%
CC(C)CC(=O)OC[C@H]1O[C@@](C#N)(c2ccc3c(N)ncnn23)[C@H](O)[C@@H]1O	MC4R	cell-free assay	–	20 µM	inhibition	6%
[2H]c1c([2H])c([C@]2([2H])CCCN2C(=O)C(C)(C)Oc2ccc3cn[nH]c3c2)c([2H])c([2H])c1C([2H])([2H])[2H]	Peripheral plasma membrane protein CASK (CASK, Homo sapiens, UniProt O14936)	binding, competition with immobilised ligand	–	1 µM	remaining binding	89%
COc1cc(/C=C/C(=O)O)ccc1OCc1cn(CC(=O)Nc2ccc(Cl)cc2)nn1	BCHE	enzyme activity, inhibitor, Ellman	–	40 µM	inhibition	22.2%
Cc1c(CC(=O)N[C@@H](CN2CCc3ccccc3C2)C(C)C)cccc1[N+](=O)[O-]	Oprk1	ligand displacement, radioligand	–	10 µM	inhibition	95.1%
